# Source: ChEMBL document CHEMBL3046036, “Bioactivity of the fungal metabolite (8R,16R)-(-)-pyrenophorin on graminaceous plants” (J Agric Food Chem, 2005)
# Calls of active or inactive are those of the source. No cut-off for these calls is given here.
# Columns and labels:
# [1] = test system: Avena sterilis; experiment: Inhibition of Avena sterilis seed germination at 20 degC at 320 uM (reference value: 0%); assay type: functional
# [2] = test system: Avena sterilis; experiment: Enhancement of Avena sterilis root growth at 20 degC and 12 hr photoperiod at 10 to 30 uM; assay type: functional, organism-based
# How it was run: (§1)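 Pregerminated seeds were exposed in tubes to aqueous metabolite and kept in a growth chamber at 20 °C with a 12-h photoperiod. Main root length was measured after 120 h.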
# [3] = test system: Avena sativa; experiment: Effect on chlorophyll content in Avena sativa assessed as chlorophyll dissipation rate at 20 degC and 12 hr photoperiod at 320 uM relative to control; assay type: ADME, organism-based; details: in vivo
# How it was run: (§2)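 Leaf sections were treated with 320 µM metabolite and incubated in the dark at 20 °C, with 16 tubes per treatment. Every 12 h, segments from one tube were split into four tubes and extracted in DMSO at 65 °C for 30 min. Extracts were read at A665, tissue was dried at 105 °C and weighed, and chlorophyll was expressed as A665 per g dry weight.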
# [4] = test system: Avena fatua; experiment: Inhibition of Avena fatua seed germination at 20 degC at 640 uM (reference value: 0%); assay type: functional
# [5] = test system: Avena sativa; experiment: Inhibition of Avena sativa seed germination at 20 degC at 60 uM (reference value: 0%); assay type: functional
# [6] = test system: Avena fatua; experiment: Effect on chlorophyll content in Avena fatua assessed as chlorophyll dissipation rate at 20 degC and […] at 320 uM relative to control; assay type: ADME, organism-based; details: in vivo; how it was run: as §2
# [7] = test system: Avena sativa; experiment: Inhibition of Avena sativa seed germination at 20 degC at 320 uM (reference value: 0%); assay type: functional
# [8] = test system: Avena sativa; experiment: Inhibition of Avena sativa seed germination at 20 degC at 100 uM (reference value: 0%); assay type: functional
# [9] = test system: Avena sativa; experiment: Inhibition of Avena sativa seed germination at 20 degC at 90 uM (reference value: 0%); assay type: functional
# [10] = test system: Hordeum vulgare; experiment: Inhibition of Hordeum vulgare (barley) seed germination at 20 degC at 10 to 50 uM (reference value: 0%); assay type: functional
# [11] = test system: Avena fatua; experiment: Inhibition of Avena fatua seed germination at 20 degC at 90 uM (reference value: 0%); assay type: functional
# [12] = test system: Avena sativa; experiment: Inhibition of Avena sativa seed germination at 20 degC at 80 uM (reference value: 0%); assay type: functional
# [13] = test system: Avena fatua; experiment: Inhibition of Avena fatua seed germination at 20 degC at 100 uM (reference value: 0%); assay type: functional
# [14] = test system: Avena fatua; experiment: Inhibition of Avena fatua seed germination at 20 degC at 10 to 50 uM (reference value: 0%); assay type: functional
# [15] = test system: Avena sterilis; experiment: Inhibition of Avena sterilis root growth at 20 degC and 12 hr photoperiod at > 51 uM; assay type: functional, organism-based; how it was run: as §1
# [16] = test system: Avena fatua; experiment: Phytotoxicity against Avena fatua root growth at 20 degC and 12 hr photoperiod at 1000 uM; assay type: organism-based; details: in vivo
# [17] = test system: Avena fatua; experiment: Inhibition of Avena fatua seed germination at 20 degC at 320 uM (reference value: 0%); assay type: functional
# [18] = test system: Avena sativa; experiment: Inhibition of Avena sativa seed germination at 20 degC at 200 uM (reference value: 0%); assay type: functional
# [19] = test system: Hordeum vulgare; experiment: Effect on chlorophyll content in Hordeum vulgare (barley) assessed as chlorophyll dissipation rate at 20 degC and 12 hr photoperiod at 320 uM relative to control; assay type: ADME, organism-based; details: in vivo; how it was run: as §2
# [20] = test system: Avena sativa; experiment: Inhibition of Avena sativa root growth at 20 degC and 12 hr photoperiod at > 51 uM; assay type: functional, organism-based; how it was run: as §1
# [21] = test system: Avena fatua; experiment: Enhancement of Avena fatua root growth at 20 degC and 12 hr photoperiod at 10 to 30 uM; assay type: functional, organism-based; how it was run: as §1
# [22] = test system: Triticum aestivum; experiment: Inhibition of Triticum aestivum (wheat) seed germination at 20 degC at 320 uM (reference value: 0%); assay type: functional
# [23] = test system: Hordeum vulgare; experiment: Phytotoxicity against Hordeum vulgare (barley) root growth at 20 degC and 12 hr photoperiod at 1000 uM; assay type: organism-based; details: in vivo
# [24] = test system: Avena sterilis; experiment: Inhibition of Avena sterilis seed germination at 20 degC at 640 uM (reference value: 0%); assay type: functional
# [25] = test system: Avena fatua; experiment: Inhibition of Avena fatua root growth at 20 degC and 12 hr photoperiod at > 51 uM; assay type: functional, organism-based; how it was run: as §1
# [26] = test system: Triticum aestivum; experiment: Inhibition of Triticum aestivum (wheat) root growth at 20 degC and 12 hr photoperiod at > 51 uM; assay type: functional, organism-based
# [27] = test system: Triticum aestivum; experiment: Inhibition of Triticum aestivum (wheat) seed germination at 20 degC at 100 uM (reference value: 0%); assay type: functional
# [28] = test system: Avena fatua; experiment: Inhibition of Avena fatua seed germination at 20 degC at 60 uM (reference value: 0%); assay type: functional
# [29] = test system: Avena sterilis; experiment: Inhibition of Avena sterilis seed germination at 20 degC at 100 uM (reference value: 0%); assay type: functional
# [30] = test system: Hordeum vulgare; experiment: Inhibition of Hordeum vulgare (barley) seed germination at 20 degC at 70 uM (reference value: 0%); assay type: functional
# [31] = test system: Triticum aestivum; experiment: Inhibition of Triticum aestivum (wheat) seed germination at 20 degC at 10 to 50 uM (reference value: 0%); assay type: functional
# [32] = test system: Triticum aestivum; experiment: Inhibition of Triticum aestivum (wheat) seed germination at 20 degC at 640 uM (reference value: 0%); assay type: functional
# [33] = test system: Hordeum vulgare; experiment: Inhibition of Hordeum vulgare (barley) seed germination at 20 degC at 320 uM (reference value: 0%); assay type: functional
# [34] = test system: Avena sativa; experiment: Enhancement of Avena sativa root growth at 20 degC and 12 hr photoperiod at 10 to 30 uM; assay type: functional, organism-based; how it was run: as §1
# [35] = test system: Hordeum vulgare; experiment: Inhibition of Hordeum vulgare (barley) root growth at 20 degC and 12 hr photoperiod at 31 to 50 uM; assay type: functional, organism-based; how it was run: as §1
structure (smiles),measurement,setting,value
"C[C@@H]1CCC(=O)/C=C/C(=O)O[C@H](C)CCC(=O)/C=C/C(=O)O1 [(8R,16R)-(-)-pyrenophorin]",inhibition at 320 µM,[1],100%
same,Activity,[2],Active
same,Ratio,[3],1.4
same,inhibition at 640 µM,[4],100%
same,inhibition at 60 µM,[5],14.5%
same,Ratio,[6],1.4
same,inhibition at 320 µM,[7],100%
same,inhibition at 100 µM,[8],93.5%
same,inhibition at 90 µM,[9],89%
same,inhibition (INH),[10],0%
same,inhibition at 90 µM,[11],87.8%
same,inhibition at 80 µM,[12],82.6%
same,inhibition at 100 µM,[13],95.3%
same,inhibition (INH),[14],0%
same,inhibition,[15],Active
same,Activity,[16],Non-toxic
same,inhibition at 320 µM,[17],100%
same,inhibition at 200 µM,[18],95.6%
same,Ratio,[19],1.4
same,inhibition,[20],Active
same,Activity,[21],Active
same,inhibition at 320 µM,[22],98%
same,Activity,[23],Non-toxic
same,inhibition at 640 µM,[24],100%
same,inhibition,[25],Active
same,inhibition,[26],Active
same,inhibition at 100 µM,[27],90.8%
same,inhibition at 60 µM,[28],12.5%
same,inhibition at 100 µM,[29],96.8%
same,inhibition at 70 µM,[30],67.5%
same,inhibition (INH),[31],0%
same,inhibition at 640 µM,[32],100%
same,inhibition at 320 µM,[33],100%
same,Activity,[34],Active
same,inhibition,[35],inactive
